Experimental findings from ChEMBL document CHEMBL4118031, “Halogenated Compounds from Directed Fermentation of Penicillium concentricum, an Endophytic Fungus of the Liverwort Trichocolea tomentella” (J Nat Prod, 2017) are described below.

A value given as a limit tells only on which side of the number the result lay.

In one assay the test system is MCF7. The assay is described as follows: Cytotoxicity against human MCF7 cells after 3 days by sulforhodamine B assay. The class given is functional, cell-based. Conditions: MCF7, 72 h. Summed up: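 Antiproliferative assay on MCF-7 breast cancer cells following a published protocol, with camptothecin as the positive control.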
The subject of the next assay is HT-29. The assay is described as follows: Cytotoxicity against human HT-29 cells after 3 days by sulforhodamine B assay. To be noted: HT-29, 72 h. The class given is functional, cell-based. Summed up:
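Antiproliferative assay on HT-29 colon cancer cells following a protocol from earlier work, with paclitaxel as the positive control.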

Compound `O=C1C(CO)=C[C@@H](O)[C@@H](O)[C@H]1Br` registered a half-inhibitory concentration (IC50) with MCF7 of 9.7 µM. As to `COc1cc(O)c(C(=O)c2c(C)cc(O)cc2OC)c(O)c1`, the concentration for half-maximal inhibition (IC50) in the assay with MCF7 and in the assay on HT-29 was over 20 µM in each case.

On to `O=C1C(CO)=C[C@@H](O)[C@@H](O)[C@H]1Cl`, for which the IC50 in the assay on MCF7 was over 20 µM.

Regarding `O=C1C(CO)=C[C@@H](O)[C@H]2O[C@@H]12` [EPOXYDON], the IC50 was found to be 5.7 µM in the assay on MCF7 and 14.1 µM with HT-29.

Consider `COC1=CC(=O)C[C@@H](C)[C@]12Oc1cc(OC)cc(OC)c1C2=O`, for which the IC50 with MCF7 and in the assay on HT-29 was over 20 µM each time.

On to `O=C(OCCO)c1ccccc1`, for which the IC50 in the assay on MCF7 and in the assay on HT-29 was over 20 µM in each case.

In the case of `CC[C@@]1(O)C(=O)OCc2c1cc1n(c2=O)Cc2cc3ccccc3nc2-1` [CAMPTOTHECIN], the IC50 in the assay with MCF7 turned out to be 0.073 µM. Regarding `OCc1cc(O)cc(Cl)c1O`, the IC50 in the assay on MCF7 came out at 14.9 µM.

`CC(=O)O[C@H]1C(=O)[C@@]2(C)[C@H]([C@H](OC(=O)c3ccccc3)[C@]3(O)C[C@H](OC(=O)[C@H](O)[C@@H](NC(=O)c4ccccc4)c4ccccc4)C(C)=C1C3(C)C)[C@]1(OC(C)=O)CO[C@@H]1C[C@@H]2O` [PACLITAXEL] came in with an IC50 in the assay with HT-29 of 0.0014 µM.

As to `O=C1C(CO)=C[C@@H](O)[C@@H](O)[C@@H]1Cl`, in the assay on MCF7, the IC50 is over 20 µM. Still for that read-out and setting: the result for `Cc1cc(O)cc2oc3cc(Cl)cc(O)c3c(=O)c12` reads over 20 µM. With `Cc1cc(O)cc2oc(=O)c3c(O)cc(O)cc3c12` [ALTERNARIOL], the half-inhibitory concentration (IC50) in the assay with MCF7 and with HT-29 was over 20 µM throughout. As for `COC1=CC(=O)C[C@@H](C)[C@]12Oc1c(Cl)c(OC)cc(OC)c1C2=O` [GRISEOFULVIN], the IC50 was 13.9 µM in the assay on MCF7 and over 20 µM in the assay with HT-29. For `COc1cc(O)c(C(=O)c2c(C)cc(O)cc2OC)c(O)c1Cl`, the IC50 in the assay on MCF7 and in the assay on HT-29 was over 20 µM throughout. As for `OCc1cc(O)ccc1O` [GENTISYL ALCOHOL], the results for the IC50 in the assay with MCF7 and in the assay with HT-29 were 17.1 µM and 6.4 µM, respectively.

As to `OCc1cc(O)cc(Br)c1O`, the IC50 in the assay on MCF7 stood at 8.4 µM. In other words, the single-digit micromolar range. In the case of `COC1=CC(=O)C=C(C)[C@]12Oc1cc(OC)cc(OC)c1C2=O`, the IC50 in the assay with MCF7 and in the assay with HT-29 was over 20 µM each time. Take `COc1cc(O)c2c(=O)c3c(C)cc(O)cc3oc2c1`: the IC50 in the assay with MCF7 and in the assay on HT-29 was over 20 µM in each case. On to `Cc1cc(O)cc2oc3cc(O)cc(O)c3c(=O)c12` [NORLICHEXANTHONE], for which the IC50 with MCF7 and in the assay on HT-29 was over 20 µM in each case. With `COc1cc(O)c2c(=O)c3c(C)cc(O)c(O)c3oc2c1`, the half-inhibitory concentration (IC50) in the assay on MCF7 and in the assay with HT-29 was over 20 µM throughout. For the compound `O=C1C(CO)=C[C@@H](O)[C@@H](O)[C@@H]1Br`, the IC50 in the assay with MCF7 amounted to 9.7 µM.

As to `OCC(O)c1ccccc1` (racemic), the IC50 in the assay on MCF7 and in the assay with HT-29 was over 20 µM in each case.
